Data as given in ChEMBL document CHEMBL1137561 (J Med Chem, 2007).

How the values were obtained:
[1] = molecular target: Human immunodeficiency virus type 1 reverse transcriptase (Human immunodeficiency virus 1, UniProt Q72547, Y188L); test: Inhibition of HIV1 reverse transcriptase Y188L mutant
[2] = molecular target: Human immunodeficiency virus type 1 reverse transcriptase (Human immunodeficiency virus 1, UniProt Q72547, L100I); test: Inhibition of HIV1 reverse transcriptase L100I mutant
[3] = molecular target: Human immunodeficiency virus type 1 reverse transcriptase (Human immunodeficiency virus 1, UniProt Q72547, K103N); test: Inhibition of HIV1 reverse transcriptase K103N mutant
[4] = Selectivity index, ratio of CC50 for MT4 cells to EC50 for HIV1 NL43 infected MT4 cells; assay type: functional
[5] = molecular target: Human immunodeficiency virus type 1 reverse transcriptase (Human immunodeficiency virus 1, UniProt Q72547, V179D); test: Inhibition of HIV1 reverse transcriptase V179D mutant
[6] = Cytotoxicity against MT4 cells after 4 days by MTT method; assay type: cell-based; details: human
How it was run: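 Mock-infected (noninfected) MT-4 cells, run in parallel with the antiviral test. Viable cells read by the MTT tetrazolium colorimetric method. […] Means ± SD from at least two experiments. The top concentration was limited where compounds precipitated in the culture medium.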

[7] = molecular target: Human immunodeficiency virus type 1 reverse transcriptase (Human immunodeficiency virus 1, UniProt Q72547); test: Inhibition of wild type HIV1 3B reverse transcriptase
[8] = tested on: Human immunodeficiency virus 1; test: Antiviral activity against HIV1 NL43 in MT4 cells assessed as inhibition of viral induced cytopathic effect after 5 days by MTT method; details: Human immunodeficiency virus 1, NL43, MT4, 120 h
[9] = molecular target: Human immunodeficiency virus type 1 reverse transcriptase (Human immunodeficiency virus 1, UniProt Q72547, V106A); test: Inhibition of HIV1 reverse transcriptase V106A mutant
[10] = Inhibition of HIV1 reverse transcriptase Y1811 mutant; parameters: species or system Human immunodeficiency virus 1
How it was run: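 Recombinant HIV-1 RT Y181I mutant, purified to >95%, 10 min preincubation with inhibitor. Radioactive nucleotide incorporation into poly(rA)/oligo(dT) 10:1 was followed at varied nucleotide substrate levels, sampling every 2 min for initial velocities. Inhibitor spanned 0.2–5 Ki. Ki came from Lineweaver-Burk and Dixon plots. Means ± SD of at least three experiments.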

[11] = Resistance index, Ratio of EC50 for drug-resistant HIV1 with RT Y181C mutation in MT4 cells to EC50 for HIV1 NL43 in MT4 cells
[12] = tested on: Human immunodeficiency virus 1; test: Antiviral activity against HIV1 with reverse transcriptase Y181C mutation in MT4 cells assessed as inhibition of viral induced cytopathic effect by MTT method; assay type: functional, organism-based; details: Human immunodeficiency virus 1, MT4
How it was run: (§1)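 MT-4 cells infected with the HIV-1 NNRTI-resistant mutant strain. Viable cells scored at day 5 post-infection by the MTT tetrazolium colorimetric method. […] Values are means ± SD from at least two experiments.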

[13] = Resistance index, Ratio of EC50 for drug-resistant HIV1 with RT IRLL98 mutation in MT4 cells to EC50 for HIV1 NL43 in MT4 cells
[14] = tested on: Human immunodeficiency virus 1; test: Antiviral activity against HIV1 with reverse transcriptase Y188L mutation in MT4 cells assessed as inhibition of viral induced cytopathic effect by MTT method; assay type: functional, organism-based; details: Human immunodeficiency virus 1, MT4
How it was run: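 MT-4 cells infected with the HIV-1 NNRTI-resistant mutant strain. Viable cells scored at day 5 post-infection by the MTT tetrazolium colorimetric method. Values are means ± SD from at least two experiments.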

[15] = tested on: Human immunodeficiency virus 1; test: Antiviral activity against HIV1 with reverse transcriptase IRLL98 mutation in MT4 cells assessed as inhibition of viral induced cytopathic effect by MTT method; assay type: functional, organism-based; details: Human immunodeficiency virus 1, MT4
[16] = Resistance index, Ratio of EC50 for drug-resistant HIV1 with RT K103N mutation in MT4 cells to EC50 for HIV1 NL43 in MT4 cells
[17] = tested on: Human immunodeficiency virus 1; test: Antiviral activity against HIV1 with reverse transcriptase K103N mutation in MT4 cells assessed as inhibition of viral induced cytopathic effect by MTT method; assay type: functional, organism-based; details: Human immunodeficiency virus 1, MT4; how it was run: as §1
[18] = Resistance index, Ratio of EC50 for drug-resistant HIV1 with RT Y188L mutation in MT4 cells to EC50 for HIV1 NL43 in MT4 cells

Structure (SMILES) | Ki [1] [nM] | Ki [2] [nM] | Ki [3] [nM] | Ratio CC50/EC50 [4] | Ki [5] [nM] | CC50 at 96 h [6] [nM] | Ki [7] [nM] | EC50 [8] [nM] | Ki [9] [nM] | Ki [10] [nM] | Ratio EC50 [11] | EC50 [12] [nM] | Ratio EC50 [13] | EC50 [14] [nM] | EC50 [15] [nM] | Ratio EC50 [16] | EC50 [17] [nM] | Fold change [11] | Fold change [16] | Ratio EC50 [18]
Cc1c(Cc2c(F)cccc2F)nc(N2CCN(c3ccccn3)CC2)[nH]c1=O | 490 | > 20000 | > 20000 | >5250 | 10 | > 63000 | 50 | 12 | 10 | > 20000 |  |  |  |  |  |  |  |  |  | 
Cc1c(Cc2c(F)cccc2N2CCCC2)nc(N2CCCC2)[nH]c1=O |  |  |  | >113 |  | > 70000 |  | 620 | 500 |  |  |  |  |  |  |  |  |  |  | 
Cc1c(C(C)c2c(F)cccc2F)nc(N2CCCC2)[nH]c1=O (stereo not drawn) |  |  |  | >39000 |  | > 78000 |  | 2 |  |  | 35 | 71 | 100 | > 10000 | 200 | 77 | 155 |  |  | 
Cc1c(Cc2c(F)cccc2F)nc(N(C)C)[nH]c1=O | 11000 | 10000 | 9000 | >17800 | 1600 | > 89000 | 100 | 5 | 700 | > 20000 | 364 | 1820 | 100 | > 10000 | 500 | 480 | 2400 |  |  | 
CCCN(C)c1nc(C(C)c2c(F)cccc2F)cc(=O)[nH]1 (stereo not drawn) |  |  |  | >135000 |  | > 81000 |  | 0.6 |  |  |  | 50 | 250 | > 10000 | 150 |  | 80 | 83 | 133 | 
Cc1c(C(C)c2c(F)cccc2F)nc(N2CCCC(C)C2)[nH]c1=O (stereo not drawn) |  |  |  | >24000 |  | > 72000 |  | 3 |  |  | 5 | 14 | 67 | 120 | 200 | 64 | 193 |  |  | 40
CC(c1cc(=O)[nH]c(N(C)C)n1)c1c(F)cccc1F (stereo not drawn) |  |  |  | 89000 |  | 89000 |  | 1 | 500 |  | 260 | 260 | 670 | > 10000 | 670 | 120 | 120 |  |  | 
CCC(c1cc(=O)[nH]c(N(C)C)n1)c1c(F)cccc1F (stereo not drawn) | 5000 | 3300 | 10000 | 36500 | 30 | 73000 | 100 | 2 | 140 | > 20000 | 215 | 430 | 800 | > 10000 | 1600 | 90 | 180 |  |  | 
Cc1c(Cc2c(F)cccc2F)nc(N2CCCCC2)[nH]c1=O |  |  |  | >26000 |  | > 78000 |  | 3 |  |  | 47 | 140 | 273 | 10000 | 820 |  | > 10000 |  |  | 3333
Cc1c(Cc2c(F)cccc2F)nc(N2CCCCCC2)[nH]c1=O |  |  |  | >1500 |  | > 75000 |  | 50 | 500 |  | 11 | 570 | 34 | > 10000 | 1700 |  | > 10000 |  |  | 
O=c1cc(Cc2c(F)cccc2F)nc(N2CCOCC2)[nH]1 | > 20000 | 15000 | > 20000 | >384 |  | > 81000 | 700 | 211 | 2900 | > 20000 |  | > 10000 |  | > 10000 | > 10000 |  | > 10000 |  |  | 
